Measurements collected from several papers.
Protocols differ between the studies behind these lines.
Cell line: HCT-15
Observed: cell growth or viability

| SMILES | method | concentration | time | endpoint | result |
| --- | --- | --- | --- | --- | --- |
| COc1ccc(C(=O)/C=C/c2cccc(Cl)c2Cl)cc1S(N)(=O)=O | SRB | – | 48 h | GI50 | 1300 nM |
| CC(C)C[C@H](NC(=O)[C@H](Cc1ccccc1)NC(=O)c1cnccn1)B(O)O | ATP luminescence | – | – | IC50 | 9.6 nM |
| CC(C)c1cccc(C(C)C)c1-n1ccn(-c2c(C(C)C)cccc2C(C)C)c1=[Se] | MTT | – | 72 h | IC50 | 14800 nM |
| S=C([S][Au-][P+](CCCCCC[P+]([Au-][S]C(=S)n1cccn1)(c1ccccc1)c1ccccc1)(c1ccccc1)c1ccccc1)n1cccn1 | – | – | – | GI50 | 2880 nM |
| CC(C)[C@H](N)c1nc2cc(-c3ccncc3F)sc2c(=O)[nH]1 | MTT | – | – | IC50 | 301 nM |
| Cc1c(C)n(-c2c(C(C)C)cccc2C(C)C)c(=[Se])n1-c1c(C(C)C)cccc1C(C)C | MTT | – | 72 h | IC50 | 16200 nM |
| COc1cc(Nc2nccc(-c3cnn4nc(OC)ccc34)n2)cc(C(F)(F)F)c1 | ATP luminescence | – | – | IC50 | 360 nM |
| COc1cccc(Oc2ccccc2NC(=O)CNC(=O)c2cccc3ccccc23)c1 | SRB | – | 48 h | GI50 | 129 nM |
| O=C(O)CCCc1ccccc1 | MTT | – | 72 h | IC50 | > 50000 nM |
| COc1ccc(C(=O)/C=C/c2ccc3c(c2)OCCO3)cc1S(N)(=O)=O | SRB | 10 µM | – | inhibition | 58% |
| Cc1cc(C)n(C(=S)[S][Au][PH](CCCCCC[PH]([Au][S]C(=S)n2nc(C)cc2C)(c2ccccc2)c2ccccc2)(c2ccccc2)c2ccccc2)n1 | – | – | – | GI50 | 1120 nM |
| [Se]=c1n(C23CC4CC(CC(C4)C2)C3)ccn1C12CC3CC(CC(C3)C1)C2 | MTT | – | 72 h | IC50 | 8300 nM |
| COc1cccc2c1C(=O)c1c(O)c3c(c(O)c1C2=O)C[C@@](O)(C(=O)CO)C[C@@H]3O[C@H]1C[C@H](N)[C@H](O)[C@H](C)O1 | MTT | – | 24 h | IC50 | 6600 nM |
